Reference: ChEMBL document CHEMBL1121508, “Synthesis of alpha-methylene-gamma-butyrolactones: a structure-activity relationship study of their allergenic power” (1980)

How the values were obtained:
Assay type in all cases: functional
[1] = species: Cavia porcellus; experiment: Number of guinea pigs sensitized to alpha-methylene-gamma-butyrolactone (out of 10 guinea pigs); also: test concentration or dose not given here
In short: (§1)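 Female guinea pigs (albino Hartley and Himalayan spotted Füllingsdorf), 300–500 g, sensitized by Klečak's method. The hapten was emulsified in Freund's complete adjuvant and injected intradermally into the shaved nuchal region on alternate days, five injections in all. Skin reactions at elicitation were scored up to 3 (erythema plus swelling well beyond the test area) and 4 (necrosis or ulceration). Irritation thresholds were first set on untreated animals by the same elicitation procedure.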

[2] = species: Cavia porcellus; experiment: Number of guinea pigs sensitized to the sesquiterpene isoalantolactone (out of 8 guinea pigs); in short: as §1; also: test concentration or dose not given here
[3] = species: Cavia porcellus; experiment: Average skin reaction in guinea pig sensitized to the sesquiterpene isoalantolactone; in short: as §1
[4] = species: Cavia porcellus; experiment: Average skin reaction in guinea pig sensitized to alpha-methylene-gamma-butyrolactone; in short: as §1
[5] = species: Cavia porcellus; experiment: Number guinea pigs sensitized to the sesquiterpene alantolactone (out of 7 guinea pigs); in short: as §1; also: test concentration or dose not given here
[6] = species: Cavia porcellus; experiment: Average skin reaction in guinea pig sensitized to the sesquiterpene alantolactone; in short: as §1
[7] = species: Cavia porcellus; experiment: Open Epicutaneous tests were performed on guinea pigs sensitized to alpha-methylene-gamma-butyrolactone; in short: as §1; also: test concentration or dose not given here
[8] = species: Cavia porcellus; experiment: Average skin reaction in guinea pig sensitized to alpha-methylene-gamma-butyrolactone (toxic); in short: as §1
[9] = species: Cavia porcellus; experiment: Average skin reaction in guinea pig sensitized to the sesquiterpene alantolactone (toxic); in short: as §1
[10] = species: Cavia porcellus; experiment: Average skin reaction in guinea pig sensitized to the sesquiterpene isoalantolactone (toxic); in short: as §1
[11] = species: Cavia porcellus; experiment: Average skin reaction in guinea pig sensitized to the sesquiterpene alantolactone*-toxic; in short: as §1

C=C1C(=O)OC(c2ccccc2)(c2ccccc2)C1C(=O)OCC (centres undefined) showed a No. of sensitive [1] of 0, a No. of sensitive [2] of 0 and an Average skin reaction [3] of 0. The Average skin reaction [4] was 0, the No. of sensitive [5] was 1 and the Average skin reaction [6] was 0.1.

For C=C1CC2(OC1=O)C1CCC(C1)C2(C)C (centres undefined), the No. of sensitive [1] was 0, the No. of sensitive [2] was 8 and the Average skin reaction [3] was 1.1. For the same compound, the Average skin reaction [4] was 0, the No. of sensitive [5] was 7 and the Average skin reaction [6] was 0.7.

Compound C=C1CC(CC)(CC)OC1=O has a No. of sensitive [1] of 0, a No. of sensitive [2] of 8 and an Average skin reaction [3] of 0.7. For the same compound, the Average skin reaction [4] was 0, the No. of sensitive [5] was 5 and the Average skin reaction [6] was 0.4.

Compound C=C1CC(c2ccccc2)(c2ccccc2)OC1=O has a No. of sensitive [1] of 0, a No. of sensitive [2] of 5 and an Average skin reaction [3] of 0.4. The No. of sensitive [5] was 7, the Average skin reaction [7] was 0 and the Average skin reaction [6] was 0.9.

Work on C=C1C(=O)OC2CC3(C)CCCC(=O)C3CC12 (centres undefined) yielded a No. of sensitive [2] of 8, an Average skin reaction [3] of 0.9 and a No. of sensitive [5] of 7. For the same compound, the Average skin reaction [6] was 0.9.

C=C1CC2(CCCC3CCCCC32)OC1=O (centres undefined) was tested, and the No. of sensitive [1] was 0, the No. of sensitive [2] was 8 and the Average skin reaction [3] was 1.4. The Average skin reaction [4] was 0, the No. of sensitive [5] was 7 and the Average skin reaction [6] was 1.4.

C=C1C(=O)OC2CC3(C)CCCC4(CO4)C3CC12 (centres undefined) showed a No. of sensitive [2] of 8, an Average skin reaction [3] of 1 and a No. of sensitive [5] of 7. For the same compound, the Average skin reaction [6] was 0.7.

C=C1CC2(CCC(C(C)(C)C)CC2)OC1=O (centres undefined) showed a No. of sensitive [1] of 1, a No. of sensitive [2] of 8 and an Average skin reaction [3] of 1.1. For the same compound, the Average skin reaction [4] was 0, the No. of sensitive [5] was 6 and the Average skin reaction [6] was 0.8.

C=C1CC2(CCC3(CC2)CC(=C)C(=O)O3)OC1=O (centres undefined) was tested, and the No. of sensitive [1] was 0, the No. of sensitive [2] was 1 and the Average skin reaction [3] was 0.1. For the same compound, the Average skin reaction [4] was 0, the No. of sensitive [5] was 0 and the Average skin reaction [6] was 0.

For C=C1C(=O)OC2CCCCC12 (centres undefined), the No. of sensitive [1] was 3, the No. of sensitive [2] was 1 and the Average skin reaction [3] was 0.1. For the same compound, the Average skin reaction [4] was 0.1, the No. of sensitive [5] was 1 and the Average skin reaction [6] was 0.1.

Work on C=C1CC2(OC1=O)C1CC3CC(C1)CC2C3 (centres undefined) yielded a No. of sensitive [1] of 2, a No. of sensitive [2] of 8 and an Average skin reaction [3] of 0.8. The Average skin reaction [4] was 0.1, the No. of sensitive [5] was 6 and the Average skin reaction [6] was 0.8.

C=C1CC2(CC[C@@]3(C)C(CC[C@H]4[C@@H]5CC[C@H](C(C)CCCC(C)C)[C@@]5(C)CC[C@@H]43)C2)OC1=O (some centres undefined) gave a No. of sensitive [1] of 0, a No. of sensitive [2] of 0 and an Average skin reaction [3] of 0. It also gave an Average skin reaction [4] of 0, a No. of sensitive [5] of 1 and an Average skin reaction [6] of 0.1.

For C=C1CC(C(C)(C)C)OC1=O (centres undefined), the No. of sensitive [1] was 1, the No. of sensitive [2] was 5 and the Average skin reaction [3] was 0.5. For the same compound, the Average skin reaction [4] was 0.1, the No. of sensitive [5] was 3 and the Average skin reaction [6] was 0.3.

Work on C=C1C(=O)OC2C3CCC(C3)C12 (centres undefined) yielded a No. of sensitive [1] of 2, a No. of sensitive [2] of 8 and an Average skin reaction [3] of 1. The Average skin reaction [4] was 0.1, the No. of sensitive [5] was 7 and the Average skin reaction [6] was 0.9.

C=C1CC(C)(c2ccccc2)OC1=O (centres undefined) was tested, and the Average skin reaction [8] was 0.4, the No. of sensitive [1] was 5 and the No. of sensitive [2] was 8. It also gave a No. of sensitive [5] of 7, an Average skin reaction [9] of 1.1 and an Average skin reaction [10] of 1.3.

Work on C=C1CC(C)(CC(C)(C)C)OC1=O (centres undefined) yielded a No. of sensitive [1] of 2, a No. of sensitive [2] of 7 and an Average skin reaction [3] of 0.8. For the same compound, the Average skin reaction [4] was 0.1, the No. of sensitive [5] was 6 and the Average skin reaction [6] was 0.6.

C=C1CC2(CC3CCC2C3)OC1=O (centres undefined) was tested, and the No. of sensitive [1] was 0, the No. of sensitive [2] was 4 and the Average skin reaction [3] was 0.2. For the same compound, the Average skin reaction [4] was 0, the No. of sensitive [5] was 4 and the Average skin reaction [6] was 0.3.

C=C1CC2(CCCc3ccccc32)OC1=O (centres undefined) showed a No. of sensitive [1] of 10, a No. of sensitive [2] of 8 and an Average skin reaction [4] of 0.9. It also gave a No. of sensitive [5] of 7, an Average skin reaction [9] of 1.7 and an Average skin reaction [10] of 2.

For C=C1CC2(CC3CC4(CC(=C)C(=O)O4)CC3C2)OC1=O (centres undefined), the No. of sensitive [1] was 1, the No. of sensitive [2] was 3 and the Average skin reaction [3] was 0.2. The Average skin reaction [4] was 0, the No. of sensitive [5] was 2 and the Average skin reaction [6] was 0.2.

For C=C1CC2(CCCCCCCCC2)OC1=O, the No. of sensitive [1] was 0, the No. of sensitive [2] was 7 and the Average skin reaction [3] was 0.9. It also gave an Average skin reaction [4] of 0, a No. of sensitive [5] of 7 and an Average skin reaction [6] of 1.1.

C=C1CC2(CCCCCC2)OC1=O gave a No. of sensitive [1] of 2, a No. of sensitive [2] of 8 and an Average skin reaction [3] of 1.2. The Average skin reaction [4] was 0.1, the No. of sensitive [5] was 7 and the Average skin reaction [6] was 1.1.

Work on C=C1CC(c2ccccc2)OC1=O (centres undefined) yielded an Average skin reaction [8] of 1.4, a No. of sensitive [1] of 10 and a No. of sensitive [2] of 8. It also gave a No. of sensitive [5] of 7, an Average skin reaction [9] of 1.1 and an Average skin reaction [10] of 1.5.

Compound C=C1CC(C)(CC)OC1=O (centres undefined) has a No. of sensitive [1] of 0, a No. of sensitive [2] of 6 and an Average skin reaction [3] of 0.4. The Average skin reaction [4] was 0, the No. of sensitive [5] was 5 and the Average skin reaction [6] was 0.4.

Compound C=C1CC(CC)OC1=O (centres undefined) has a No. of sensitive [1] of 0 and an Average skin reaction [4] of 0.

For C=C1CC(C(C)C)(C(C)C)OC1=O, the No. of sensitive [1] was 0, the No. of sensitive [2] was 6 and the Average skin reaction [3] was 0.5. The Average skin reaction [4] was 0, the Average skin reaction [11] was 0.6 and the No. of sensitive [5] was 6.

C=C1CC(C)OC1=O (centres undefined) was tested, and the No. of sensitive [1] was 7, the No. of sensitive [2] was 0 and the Average skin reaction [3] was 0. For the same compound, the Average skin reaction [4] was 0.6, the No. of sensitive [5] was 0 and the Average skin reaction [6] was 0.

In the case of C=C1CC2(OC1=O)C(C)CCCC2C (centres undefined), the No. of sensitive [1] was 0, the No. of sensitive [2] was 8 and the Average skin reaction [3] was 1.7. It also gave an Average skin reaction [4] of 0, a No. of sensitive [5] of 7 and an Average skin reaction [6] of 1.

For C=C1CC(CCCCCCCCCCC)OC1=O (centres undefined), the Average skin reaction [8] was 1, the No. of sensitive [1] was 10 and the No. of sensitive [2] was 8. It also gave a No. of sensitive [5] of 7, an Average skin reaction [9] of 0.9 and an Average skin reaction [10] of 1.2.

Work on C=C1CC(C)(C)OC1=O yielded a No. of sensitive [1] of 6, a No. of sensitive [2] of 0 and an Average skin reaction [3] of 0. It also gave an Average skin reaction [4] of 0.5, a No. of sensitive [5] of 0 and an Average skin reaction [6] of 0.

C=C1C(=O)OC2CC3(C)CCCC(C)C3=CC12 (centres undefined) was tested, and the No. of sensitive [1] was 0, the No. of sensitive [2] was 8 and the Average skin reaction [3] was 2.1. The Average skin reaction [4] was 0, the No. of sensitive [5] was 7 and the Average skin reaction [6] was 3.

For C=C1CC2(CCCC2)OC1=O, the No. of sensitive [1] was 0, the No. of sensitive [2] was 1 and the Average skin reaction [3] was 0.1. The Average skin reaction [4] was 0, the No. of sensitive [5] was 2 and the Average skin reaction [6] was 0.2.

C=C1CC2(CCCCC2)OC1=O gave a No. of sensitive [1] of 2, a No. of sensitive [2] of 8 and an Average skin reaction [3] of 0.8. The Average skin reaction [4] was 0.1, the No. of sensitive [5] was 5 and the Average skin reaction [6] was 0.5.

For C=C1C(=O)O[C@@H]2C[C@@]3(C)CCCC(=C)[C@@H]3C[C@H]12 [ISOALANTOLACTONE], the No. of sensitive [1] was 0, the No. of sensitive [2] was 8 and the Average skin reaction [3] was 1.4. For the same compound, the Average skin reaction [4] was 0, the No. of sensitive [5] was 7 and the Average skin reaction [6] was 1.4.

Work on C=C1CCOC1=O [TULIPALINE A] yielded a No. of sensitive [1] of 10, an Average skin reaction [4] of 1.9 and a No. of sensitive [5] of 1. For the same compound, the Average skin reaction [6] was 0.1.
